Results as given in ChEMBL document CHEMBL4354812, “N-Benzyl/Aryl Substituted Tryptanthrin as Dual Inhibitors of Indoleamine 2,3-Dioxygenase and Tryptophan 2,3-Dioxygenase” (J Med Chem, 2019).
The source made the active and inactive calls. No cut-off for these calls is given here.

What was measured:
[1] = target: T1, Tryptophan 2,3-dioxygenase (Homo sapiens, UniProt P48775); test: Uncompetitive inhibition of recombinant human TDO expressed in Escherichia coli BL21 (DE3) assessed as assessed as inhibition constant using varying concentration of L-tryptophan as substrate by Dixon plot analysis
How it was run: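 Enzymatic assays of the kynurenine-forming reaction were run with varying L-Trp. Ki was derived by plotting [S]/V against inhibitor concentration [I], with inhibition type assigned from the graphical pattern.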
Target sequence in this assay (P48775 whole entry): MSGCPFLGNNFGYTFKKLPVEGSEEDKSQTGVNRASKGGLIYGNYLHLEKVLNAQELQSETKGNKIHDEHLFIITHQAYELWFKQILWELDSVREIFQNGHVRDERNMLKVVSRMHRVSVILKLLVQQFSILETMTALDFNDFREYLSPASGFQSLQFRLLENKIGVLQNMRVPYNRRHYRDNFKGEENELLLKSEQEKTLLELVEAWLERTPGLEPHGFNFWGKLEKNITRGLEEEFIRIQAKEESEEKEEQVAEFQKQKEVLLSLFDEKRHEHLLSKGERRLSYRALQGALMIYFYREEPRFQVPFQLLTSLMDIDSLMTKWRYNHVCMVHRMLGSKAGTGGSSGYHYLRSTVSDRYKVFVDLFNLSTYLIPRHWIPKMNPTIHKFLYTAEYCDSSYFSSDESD

[2] = target: T1, Tryptophan 2,3-dioxygenase; test: Binding affinity to human TDO at 200 uM by STD NMR spectrometry analysis
Target sequence in this assay (P48775 whole entry, looked up): as the sequence (P48775 whole entry) above

[3] = organism: Homo sapiens; test: Inhibition of IDO1/TDO in IFNgamma-treated human HeLa cells assessed as T cell proliferation at 1 uM measured after 2 days in presence of IL-2, anti-CD3 and IFN-gamma by CFSE dye based flow cytometry analysis (reference value: 11.7 %); set-up: scale not given: the % may be the effect or the level left
How it was run: (§1)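 CFSE-labelled human PBMC lymphocytes (1 × 10⁶/well) were cocultured with HeLa cells (2 × 10⁵/well), a 5:1 ratio, in 150 U/mL IL-2, 100 ng/mL anti-CD3 and 60 ng/mL IFN-γ. Compound was tested at 40 nM, 200 nM, 500 nM or 1 μM. Proliferation was read by flow cytometry after 2 days, three independent experiments.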

[4] = organism: Homo sapiens; test: Inhibition of IDO1/TDO in IFNgamma-treated human HeLa cells assessed as T cell proliferation at 500 nM measured after 2 days in presence of IL-2, anti-CD3 and IFN-gamma by CFSE dye based flow cytometry analysis (reference value: 11.7 %); set-up: scale not given: the % may be the effect or the level left; how it was run: as §1
[5] = tested on: Rattus norvegicus; test: In vivo inhibition of IDO1/2/TDO in Sprague-Dawley rat assessed as increase in tryptophan level in lung at 30 mg/kg, ig administered as single dose by LC-MS analysis; type: functional, organism-based
How it was run: (§2)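 Naive SD rats received a single ig dose of 30 mg/kg in 0.5% CMC-Na, with vehicle as control. Lungs were dissected and Trp and Kyn quantified by LC–MS, with the Kyn/Trp ratio calculated. n = 3–4 rats/group.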

[6] = tested on: Rattus norvegicus; test: In vivo inhibition of IDO1/2/TDO in Sprague-Dawley rat assessed as decrease in kynurenine level in lung at 30 mg/kg, ig administered as single dose by LC-MS analysis; type: functional, organism-based; how it was run: as §2
[7] = tested on: Rattus norvegicus; test: In vivo inhibition of IDO1/2/TDO in Sprague-Dawley rat assessed as decrease in kynurenine/tryptophan ratio in lung at 30 mg/kg, ig administered as single dose by LC-MS analysis; type: functional, organism-based; how it was run: as §2
[8] = tested on: Mus musculus; test: In vivo blockade of kynurenine pathway in C57BL/6 mouse implanted with mouse LLC cells assessed as decrease in kynurenine level in tumor at 45 mg/kg, po qd for 2 weeks by LC-MS analysis; type: functional, organism-based
How it was run: (§3)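 LLC tumor-bearing C57BL/6 mice received oral dosing once daily in 0.5% CMC-Na for 2 weeks. Tumors were dissected and Trp and Kyn measured by LC–MS on a C18 column with acetonitrile/0.1% formic acid gradient (5–80%), positive ion mode, m/z 205 (Trp) and 209 (Kyn), metronidazole internal standard. Kyn/Trp ratio calculated. n = 4–6/group.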

[9] = tested on: Mus musculus; test: In vivo blockade of kynurenine pathway in C57BL/6 mouse implanted with mouse LLC cells assessed as increase in tryptophan level in tumor at 45 mg/kg, po qd for 2 weeks by LC-MS analysis; type: functional, organism-based; how it was run: as §3
[10] = tested on: Mus musculus; test: In vivo blockade of kynurenine pathway in Kunming mouse implanted with mouse H22 cells assessed as increase in tryptophan level in serum at 45 mg/kg, po qd for 2 weeks by HPLC analysis; type: functional, organism-based
How it was run: (§4)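 H22 tumor-bearing Kunming mice received oral dosing once daily in 0.5% CMC-Na for 2 weeks. Serum Trp and Kyn were measured by HPLC on a C18 column with 15 mM sodium acetate (pH 3.6) containing 4% acetonitrile, UV detection at 280 and 360 nm. Kyn/Trp ratio calculated. n = 9–10/group.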

[11] = tested on: Mus musculus; test: In vivo blockade of kynurenine pathway in Kunming mouse implanted with mouse H22 cells assessed as decrease in kynurenine/tryptophan ratio in serum at 45 mg/kg, po qd for 2 weeks by HPLC analysis; type: functional, organism-based; how it was run: as §4

In the case of `CN1CCN(Cc2ccc3nc4n(c(=O)c3c2)-c2ccc(F)cc2C4=O)CC1`, the Ki [1] is reported as 0.31 µM, the Activity [2] is reported as “Active” and the Activity [3] is reported as 52.8%. For the same compound, the Activity [4] was 51.4%, the inhibition [5] was “Active” and the inhibition [6] was “Active”. For the same compound, the inhibition [7] was “Active”, the Activity [8] was “Active” and the Activity [9] was “inactive”. The Activity [10] was “Active” and the Activity [11] was “Active”.
